Results collected from several papers.
Compare with care: the assays were run in different laboratories.
Target: Serine/threonine-protein kinase tousled-like 1 (TLK1, Homo sapiens, UniProt Q9UKI8)
Residues used in one study (Q9UKI8 1-766): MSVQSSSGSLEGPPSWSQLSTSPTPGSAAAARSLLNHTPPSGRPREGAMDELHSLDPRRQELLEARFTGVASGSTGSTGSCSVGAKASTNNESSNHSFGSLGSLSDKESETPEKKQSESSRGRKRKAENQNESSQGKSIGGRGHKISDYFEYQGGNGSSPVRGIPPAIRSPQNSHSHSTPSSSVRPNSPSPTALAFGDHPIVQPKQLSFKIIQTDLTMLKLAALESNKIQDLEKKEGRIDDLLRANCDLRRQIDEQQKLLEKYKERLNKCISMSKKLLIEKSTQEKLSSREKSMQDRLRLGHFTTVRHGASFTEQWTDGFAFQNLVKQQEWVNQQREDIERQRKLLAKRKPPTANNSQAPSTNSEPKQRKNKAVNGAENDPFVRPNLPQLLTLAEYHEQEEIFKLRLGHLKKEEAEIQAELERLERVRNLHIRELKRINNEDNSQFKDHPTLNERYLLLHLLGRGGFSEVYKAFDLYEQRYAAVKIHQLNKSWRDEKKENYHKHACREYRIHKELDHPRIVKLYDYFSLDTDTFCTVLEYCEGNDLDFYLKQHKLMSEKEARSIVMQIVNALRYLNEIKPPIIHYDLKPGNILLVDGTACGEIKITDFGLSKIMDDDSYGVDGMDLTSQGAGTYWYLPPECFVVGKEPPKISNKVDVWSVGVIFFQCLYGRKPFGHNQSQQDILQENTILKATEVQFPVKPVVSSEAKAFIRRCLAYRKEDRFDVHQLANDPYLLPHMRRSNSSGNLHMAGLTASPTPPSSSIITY

O=C(N1CCS(=O)(=O)CC1)N1C[C@H](c2ccc(OC(F)(F)F)cc2)C[C@H](c2nc(C3CC3)no2)C1  remaining binding (cell-free assay, competition with immobilised ligand; 1 µM): 94%
Cc1cnc(NC2CCOCC2)nc1-n1cnc(C(=O)NC(CN)c2cc(F)cc(Cl)c2)c1 (stereo not shown)  remaining activity (enzyme activity, inhibitor, radiometric; 1 µM): 99%
CC(C)(C)c1nc(-c2cccc(NS(=O)(=O)c3c(F)cccc3F)c2F)c(-c2ccnc(N)n2)s1  remaining activity (enzyme activity, inhibitor, radiometric; 1 µM): 108%
Cc1ccc(C(=O)Nc2ccc(CN3CCN(C)CC3)c(C(F)(F)F)c2)cc1C#Cc1cnc2cccnn12  remaining activity (enzyme activity, inhibitor; 23.5 nM): 100%
COc1cc(/C=C/C(=O)CC(=O)/C=C/c2ccc(O)c(OC)c2)ccc1O  activity vs control (enzyme activity, inhibitor; 1 µM): 128%
C[C@@H](c1cccc(C#N)c1)n1cc(Cl)cc(C(N)=O)c1=N  remaining binding (cell-free assay, competition with immobilised ligand; 1 µM): 100%
Nc1ncnc2occ(-c3ccc(NC(=O)Nc4cc(C(F)(F)F)ccc4F)cc3)c12  remaining signal (cell-free assay, inhibitor; 20 µM): 39%
COc1ccc2c(O[C@@H]3C[C@H]4C(=O)N[C@]5(C(=O)O)CC5/C=C\CCCCC[C@H](NC(=O)OC5CCCC5)C(=O)N4C3)cc(-c3csc(NC(=O)C(C)C)n3)nc2c1C (stereo partly shown)  remaining binding (cell-free assay, competition with immobilised ligand; 1 µM): 100%
COc1cc(Nc2cnc(C#N)c(O[C@H](C)CN(C)C)n2)ncc1-c1cnn(C)c1  remaining activity (enzyme activity, inhibitor, radiometric; 10 µM): 93%
C[C@H](c1ccnc(Nc2nc3ccc(-c4cc(N(C)C)ncn4)cc3[nH]2)c1)N1CCN(C(=O)CC(F)(F)F)CC1  remaining binding (cell-free assay, competition with immobilised ligand; 0.1 µM): 76%
Cc1ccc(C(=O)NCc2ccsc2)cc1C#Cc1cn(C(C)C)c2ncnc(N)c12  activity vs control (enzyme activity, inhibitor; 1 µM): 80%
Cc1sc(C(=O)NC2COC2)cc1-n1cc(NC(=O)Nc2c(F)cccc2Cl)cn1  remaining activity (enzyme activity, inhibitor; 10 µM): 105%
CN1CC(Oc2cnc(C#N)cc2-c2ccn3nc(NC(=O)C4CC4)cc3c2)C1  inhibition (enzyme activity, inhibitor; 1 µM): -13%
Cc1cc(NC(=O)c2cccc3cc(-c4cccc5[nH]nc(N)c45)ccc23)ccc1F  activity vs control (enzyme activity, inhibitor; 0.1 µM): 88%
CC(C)(O)[C@H]1CC[C@H](Nc2ccc3ncc(-c4cccc(C(F)(F)F)c4)n3n2)CC1  remaining activity (enzyme activity, inhibitor; 1 µM): 94.2%
O=C(Nc1cnn(-c2csc(C(=O)NC3COC3)c2)c1)Nc1c(F)cccc1Cl  remaining activity (enzyme activity, inhibitor; 5 µM): 53.4%
COc1cc(Cl)c(C(=O)N[C@@H](CN[C@H]2CC[C@@H](N)CC2)Cc2ccc(C#N)cc2)cc1-c1ccc(CN[C@H](C)c2ccc(C)cc2)o1  remaining activity (enzyme activity, inhibitor; 1 µM): 94%
Cc1ccc(NC(=O)c2ccc(C)c(C(F)(F)F)c2)cc1C#Cc1nn(C2CCC(O)CC2)c2ncnc(N)c12 (stereo not shown)  remaining signal (cell-free assay; 10 µM): 95%
CC(C)(C)c1nc2c(s1)c1nc(N)ncc1c1ccc(NS(=O)(=O)c3c(F)cccc3F)c(F)c12  remaining activity (enzyme activity, inhibitor, radiometric; 1 µM): 92%
